Rows were chosen to be rich in hits. Some 1.9% of all compounds tested hit in one or more screens of this group.
CHRM4 PAM – CHRM4 positive allosteric modulation. 360,000 compounds, 0.4% hits. activation, % at 3 µM. AID 624126. CHO-K1 hM4/Gqi5, Fluo-8 calcium fluorescence, ACh EC20; 0% = ACh EC20, 100% = maximal ACh;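 active = activation above its plate's cutoff, the mean activation of sample wells plus 3 SD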
M5 antag – CHRM5 antagonism in calcium assay | P08912 | CHO-hM5 cells, Fluo-8 calcium fluorescence, ACh EC80 | inhibition, % at 3 µM | 360,000 compounds, 0.59% hits;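 active = inhibition above a per-plate cutoff, the mean of that plate's test compounds plus 3 SD, cut at about 27% in these data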
Target sequence (P08912 whole entry, looked up): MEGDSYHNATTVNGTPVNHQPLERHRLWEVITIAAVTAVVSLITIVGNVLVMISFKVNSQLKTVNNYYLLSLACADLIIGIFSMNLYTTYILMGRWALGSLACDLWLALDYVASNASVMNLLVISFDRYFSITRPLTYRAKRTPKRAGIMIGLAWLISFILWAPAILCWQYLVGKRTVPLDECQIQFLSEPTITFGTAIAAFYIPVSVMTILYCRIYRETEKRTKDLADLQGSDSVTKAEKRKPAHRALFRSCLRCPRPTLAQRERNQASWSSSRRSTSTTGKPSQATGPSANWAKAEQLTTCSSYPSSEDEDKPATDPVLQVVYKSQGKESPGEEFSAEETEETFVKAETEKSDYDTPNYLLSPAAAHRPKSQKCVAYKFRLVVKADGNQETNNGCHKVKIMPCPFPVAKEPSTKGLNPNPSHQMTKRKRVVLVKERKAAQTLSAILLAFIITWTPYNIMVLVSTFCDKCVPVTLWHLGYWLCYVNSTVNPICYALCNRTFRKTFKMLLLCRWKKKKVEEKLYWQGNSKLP
M5 ag – CHRM5 agonism in calcium assay; P08912; CHO-K1 hM5 cells, Fluo-8 calcium fluorescence; 0% DMSO wells, 100% maximal acetylcholine response; activation, % at 3 µM; 360,000 compounds, 0.19% hits;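 active = activation above the run's mean over test compounds plus 3 SD, cut at about 23% in these data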;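 also: signal is peak over basal fluorescence ratio across the kinetic read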
M4 ag – CHRM4 agonism in calcium assay | CHO-K1 hM4/Gqi5, Fluo-8 calcium fluorescence; vehicle 0%, full acetylcholine response 100% | AID 624127 | P08173 | 360,000 compounds, 0.14% hits | activation, % at 3 µM;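 active = activation above the run mean over all test wells plus 3 SD, cut at about 32% in these data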;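 also: peak over basal fluorescence ratio per well then scaled between controls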
M4 antag – blocks acetylcholine activation of human M4 receptor | P08173 | CHO-hM4 cells, ACh EC80, Fluo-8 calcium fluorescence | inhibition, % at 3 µM | 360,000 compounds, 0.73% hits | AID 624125;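 active = inhibition above its plate's cutoff, the mean inhibition of sample wells plus 3 SD, cut at about 27% in these data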
M5 PAM – positive allosteric modulators of human muscarinic M5 receptor; P08912; CHO-K1 hM5, Fluo-8 calcium, ACh EC20 PAM; 0% = ACh EC20, 100% = ACh EC100; activation, % at 3 µM; 360,000 compounds, 0.3% hits; AID 624038;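 active = activation above the run cutoff, the mean activation of all test compounds plus 3 SD, cut at about 18% in these data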
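Assay system – human M5 receptor in CHO-K1 cells · Read-out – % activation, ACh-normalized · Technique – Fluo-8 calcium fluorescence · Dosing – single-point, 3 µM nominal · Incubation – Fluo-8 loading 80 min at 37 °C plus 30 min room temperature · Repeats – singlicate, one well per test compound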
A number is an active result; . = inactive; + = active, no number; ! = not confirmed by another sample.

SMILES	CHRM4 PAM	M5 antag	M5 ag	M4 ag	M4 antag	M5 PAM
CN(C)CCNC(=O)C(c1ccccc1)c1ccccc1	.	.	.	.	.	.
Cc1oc2c(CN3CCOCC3)c(O)ccc2c(=O)c1-c1ccc(Br)cc1	.	.	.	.	38	.
CC[C@]12c3[nH]c4ccc(Cl)cc4c3CCN1C(=O)[C@@H](CC(=O)NCc1ccc(OC)c(OC)c1)C[C@@H]2C(=O)N1CCN(C(=O)C2CC2)CC1	.	.	.	.	.	.
CCOC(=O)C1CCN(C(=O)CCCN2C(=O)c3ccccc3C2=O)CC1	.	.	.	.	.	.
CCOC(=O)/C=c1\s/c(=C\c2ccc(C(F)(F)F)cc2)c(=O)n1CC(=O)NCc1ccco1	.	.	.	.	.	.
Cc1ccc(CNc2ccc(N3CCOCC3)cc2)cc1	13.9	.	.	.	.	.
Cc1cccc(N2C(=O)c3ccc(C(=O)Nc4c[nH]c(=O)[nH]c4=O)cc3C2=O)c1	.	.	.	.	27.4	.
Cc1ccc(NC(=O)CNc2ccc(Cl)c(Cl)c2)cc1S(=O)(=O)N(C)C	.	.	.	.	32.6	.
CC(=NNc1nc2ccccc2o1)c1cc2ccccc2cn1	.	28	.	.	33	.
CCc1ccc(N2C=C(C(=O)OC)C(c3cccc4ccccc34)C(C#N)=C2N)cc1 (stereo unspecified)	.	.	.	.	.	.
C#CCN(C)CC/C=C1\c2ccccc2CSc2ccccc21	.	36.9	.	.	31.9	.
CCS(=O)(=O)N1CCC(NC(=O)C(Cc2cccc(OC)c2OC)NC(C)=O)CC1 (stereo unspecified)	18	.	.	.	.	.
COc1ccc(C(C(=O)NC2CCCC2)N(C(=O)c2snc(C(N)=O)c2N)c2cccc(O)c2)cc1 (stereo unspecified)	.	27	.	.	.	.
CCOC(=O)c1ccc(NC(=O)c2nc[nH]c2C(=O)N(CC)CC)cc1	22	.	.	.	.	.
Cc1nn(CC(=O)NCCc2cccs2)c(=O)c2cc3ccccc3n12	.	.	.	.	.	.
COc1ccc(-c2csc(C(C)(O)c3ccccc3)n2)cc1OC (stereo unspecified)	.	.	.	.	.	.
CCOc1cccc(OCCCCN2CCCCC2)c1	.	.	.	.	57	.
COc1ccc(/C=C/C(=O)OCC(=O)Nc2ccc(N3CCOCC3)cc2)cc1OC	.	.	.	.	.	.
CCNC(=O)CCSc1nnc(-c2ccncc2)o1	24	.	.	.	.	.
Cc1cc(NCCCCCCCNc2cc(C)nc3cc([N+](=O)[O-])ccc23)c2ccc([N+](=O)[O-])cc2n1	.	.	.	.	43	.
CC(C)(C)OC(=O)NCCc1onc(-c2ccccc2F)c1C(=O)O	.	.	.	.	.	.
Cc1ccc(NC(=O)c2nc(S(=O)(=O)Cc3ccccc3)ncc2Cl)cc1	.	.	.	.	46	.
COCCCNC(=O)c1cn(Cc2c(F)cccc2Cl)nn1	.	.	.	.	.	30
Cc1cccc(C(=O)NNC(=S)NC(=O)c2cccs2)c1	.	.	66	129	.	.
CC(C)(C)CNC(=O)c1cccc2c1C(=O)c1ccc(N3CCCC3)cc1S2(=O)=O	.	.	.	39	.	.
SMILES	CHRM4 PAM	M5 antag	M5 ag	M4 ag	M4 antag	M5 PAM
CC(C)C(O)(CC#CCN1CCCC1)c1ccccc1 (stereo unspecified)	.	42	.	.	49	.
CC(=O)N1Cc2cc(C(=O)NCC(F)(F)F)nc(-c3cccc(-c4cc5ccccc5o4)c3)c2[C@H]1CCO	.	.	.	.	.	.
C#CCOCCOCCOCCNc1nc(N2CCN(C(=O)CCCCCCCCCCNC(=O)[C@H](CCCCN)n3cc(C)nn3)CC2)nc(N2CCN(C(=O)CCCCCCCCCCNC(=O)[C@@H]([C@H](C)O)n3cc(C)nn3)CC2)n1	.	.	.	.	.	.
CC[C@H](C)[C@H](NS(=O)(=O)c1ccc(C)cc1)C(=O)N1CCC(C(=O)N[C@H](C(=O)O)C(C)C)CC1	.	.	.	.	.	19.7
O[C@H]1CN(CC2CCCCC2)[C@@H](c2ccc(Cl)cc2)C[C@@H]1n1cc(-c2ccc(F)cc2)nn1	.	.	.	.	.	.
CCN(CC)CCNc1nc2c(c(=O)[nH]c(=O)n2C)n1CC(O)COc1ccc(Cl)cc1Cl (stereo unspecified)	.	.	.	.	.	.
N#CC1=C(SCC(=O)NC23CC4CC(CC(C4)C2)C3)NC(=O)C(C#N)C12CCCCC2 (stereo unspecified)	.	29	.	.	.	.
CCOc1ccc2nc(N(CCN(CC)CC)C(=O)c3cccc([N+](=O)[O-])c3)sc2c1	.	.	.	.	.	.
Cn1cc(CNC(=O)c2cc(COc3ccc4c(c3)CCCC4)on2)cn1	.	.	.	.	.	.
O=C(COc1ccc(Br)cc1F)Nc1nnc(C2CC2)s1	.	.	.	.	.	.
Cc1n[nH]c(C)c1CCC(=O)N/N=C/c1cccs1	.	.	.	.	.	.
COc1ccc(NC(=O)N(C)C[C@H]2Oc3c(NC(=O)Nc4ccc(C(F)(F)F)cc4)cccc3C(=O)N([C@H](C)CO)C[C@@H]2C)cc1	.	.	.	37	29	.
O=C(C[n+]1cc(-c2ccccc2)n2c1CCC2)N1c2ccccc2Sc2ccccc21	.	52	.	.	64	.
COc1ccc(NC(=O)COC(=O)c2ccc(S(=O)(=O)N(C)c3ccccc3OC)cc2)cc1	.	.	.	.	.	.
Cn1c(=S)c2[nH]c(SCC3CCCO3)nc2n(C)c1=O (stereo unspecified)	.	.	.	.	.	.
CCCCNc1c(-c2ccc(SC3CCCCC3)c(OC)c2)nc2ccc(C)cn12	.	.	.	.	35!	.
CC1(C(=O)NS(=O)(=O)c2ccccc2C(F)(F)F)CCN1C(=O)CCc1cccs1 (stereo unspecified)	.	.	.	.	.	.
Cc1cccc(CN(C(=S)Nc2c(C)cccc2C)c2cccnc2)c1	.	.	.	.	.	18
CCOC(=O)c1c(NC(=O)CN2CCN(S(=O)(=O)c3cc(Cl)ccc3Cl)CC2)sc(C(=O)N(C)C)c1C	.	.	.	.	40.5	.
Nc1c(C(=O)CSc2n[nH]c(-c3ccccc3Br)n2)c(=O)[nH]c(=O)n1C1CC1	.	.	.	.	.	.
FC(F)Sc1ccc(NC(=S)NC2CCCC2)cc1	.	.	.	.	.	.
CCC(=O)c1ccc(OCC(=O)Nc2cccc(S(=O)(=O)N(C)c3ccccc3)c2)cc1	.	34	.	.	29	.
COc1cc(C=O)ccc1OCCCOc1ccccc1[N+](=O)[O-]	.	.	.	.	.	.
N#CCCn1cc(/C=N/O)c(-c2ccccc2)n1	.	.	.	.	.	.
NC(=O)c1nc(C(=O)N2CCCCC2)c2ccccc2n1	.	.	.	.	.	.
CC(=O)c1ccc(N2CCN(CC(O)COC(c3ccccc3)c3ccccc3)CC2)cc1 (stereo unspecified)	.	.	.	.	40	.
CCCn1c(NC(=O)CN2C(=O)NC3(CCCC3)C2=O)nc2ccccc21	23	.	.	.	.	.
O=C(Cc1ccccc1)Nc1nnc(-c2cccc([N+](=O)[O-])c2)s1	34.8	.	.	.	.	.
COc1cc(OC)cc(C(=O)NCCCCc2ccccc2)c1	.	.	.	.	.	.

Bioassay records (PubChem)
